Measurements published in ChEMBL document CHEMBL3091458, “Design, synthesis, and biological evaluation of 1,2,4-triazole bearing 5-substituted biphenyl-2-sulfonamide derivatives as potential antihypertensive candidates” (Bioorg Med Chem, 2013).
Values belong to the compound of their own block, whether it stands above or below them.

How the values were obtained:
[1] = Displacement of [125I]-Ang-2 from AT2 receptor in porcine myometrial membranes after 1.5 hrs; type: cell membranes, Sus scrofa
Outline: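 Membranes were made from porcine uteri (myometrium). AT1 binding was blocked by adding losartan. [125I]Ang II binding ran in 50 mM Tris-HCl pH 7.4 with 100 mM NaCl, 10 mM MgCl2, 1 mM EDTA, 0.025% bacitracin and 0.2% BSA, at 25 °C for 1.5 h. Bound ligand was caught on GF/C filters, washed with cold Tris and gamma-counted. IC50 was the concentration displacing 50% of specific binding. Run in triplicate.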

[2] = Displacement of [125I]-Ang-2 from AT1 receptor in rat liver membranes after 1.5 hrs; type: cell membranes, Membrane
Rattus norvegicus [3] = experiment: Toxicity in renal spontaneously hypertensive rat model assessed as reduction of heart rate at 20 mg/kg, po measured at 8 hrs by tail-cuff method relative to control; type: organism-based; parameters: dose 20 mg/kg, route oral; details: in vivo
Outline: (§1)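 Spontaneously hypertensive rats were dosed orally with the test agent at 20 mg/kg, with a saline-dosed control group. SAP, DAP, MAP and heart rate were recorded before dosing and at 1, 2, 4, 6 and 8 h after. Change was taken as the post-dose value minus the pre-dose value. Significance was judged against the control at p < 0.1 and p < 0.05.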

Rattus norvegicus [4] = experiment: Toxicity in renal spontaneously hypertensive rat model assessed as reduction of heart rate at 20 mg/kg, po measured at 6 hrs by tail-cuff method relative to control; type: organism-based; parameters: dose 20 mg/kg, route oral; details: in vivo; outline: as §1
Rattus norvegicus [5] = experiment: Toxicity in renal spontaneously hypertensive rat model assessed as reduction of heart rate at 20 mg/kg, po measured at 4 hrs by tail-cuff method relative to control; type: organism-based; parameters: dose 20 mg/kg, route oral; details: in vivo; outline: as §1
Rattus norvegicus [6] = experiment: Toxicity in renal spontaneously hypertensive rat model assessed as reduction of heart rate at 20 mg/kg, po measured at 2 hrs by tail-cuff method relative to control; type: organism-based; parameters: dose 20 mg/kg, route oral; details: in vivo; outline: as §1
Rattus norvegicus [7] = experiment: Toxicity in renal spontaneously hypertensive rat model assessed as reduction of heart rate at 20 mg/kg, po measured at 1 hr by tail-cuff method relative to control; type: organism-based; parameters: dose 20 mg/kg, route oral; details: in vivo; outline: as §1
Rattus norvegicus [8] = experiment: Antihypertensive activity in renal spontaneously hypertensive rat model assessed as reduction of mean arterial pressure at 20 mg/kg, po measured at 6 hrs by tail-cuff method relative to control; type: functional, Artery; outline: as §1
Rattus norvegicus [9] = experiment: Antihypertensive activity in renal spontaneously hypertensive rat model assessed as reduction of mean arterial pressure at 20 mg/kg, po measured at 4 hrs by tail-cuff method relative to control; type: functional, Artery; outline: as §1
Rattus norvegicus [10] = experiment: Antihypertensive activity in renal spontaneously hypertensive rat model assessed as reduction of mean arterial pressure at 20 mg/kg, po measured at 1 hr by tail-cuff method relative to control; type: functional, Artery; outline: as §1
Rattus norvegicus [11] = experiment: Antihypertensive activity in renal spontaneously hypertensive rat model assessed as reduction of diastolic arterial pressure at 20 mg/kg, po measured at 8 hrs by tail-cuff method relative to control; type: functional, Artery; outline: as §1
Rattus norvegicus [12] = experiment: Antihypertensive activity in renal spontaneously hypertensive rat model assessed as reduction of diastolic arterial pressure at 20 mg/kg, po measured at 6 hrs by tail-cuff method relative to control; type: functional, Artery; outline: as §1
Rattus norvegicus [13] = experiment: Antihypertensive activity in renal spontaneously hypertensive rat model assessed as reduction of diastolic arterial pressure at 20 mg/kg, po measured at 4 hrs by tail-cuff method relative to control; type: functional, Artery; outline: as §1
Rattus norvegicus [14] = experiment: Antihypertensive activity in renal spontaneously hypertensive rat model assessed as reduction of diastolic arterial pressure at 20 mg/kg, po measured at 2 hrs by tail-cuff method relative to control; type: functional, Artery; outline: as §1
Rattus norvegicus [15] = experiment: Antihypertensive activity in renal spontaneously hypertensive rat model assessed as reduction of diastolic arterial pressure at 20 mg/kg, po measured at 1 hr by tail-cuff method relative to control; type: functional, Artery; outline: as §1
Rattus norvegicus [16] = experiment: Antihypertensive activity in renal spontaneously hypertensive rat model assessed as reduction of systolic arterial pressure at 20 mg/kg, po measured at 8 hrs by tail-cuff method relative to control; type: functional, Artery; outline: as §1
Rattus norvegicus [17] = experiment: Antihypertensive activity in renal spontaneously hypertensive rat model assessed as reduction of systolic arterial pressure at 20 mg/kg, po measured at 6 hrs by tail-cuff method relative to control; type: functional, Artery; outline: as §1
Rattus norvegicus [18] = experiment: Antihypertensive activity in renal spontaneously hypertensive rat model assessed as reduction of systolic arterial pressure at 20 mg/kg, po measured at 4 hrs by tail-cuff method relative to control; type: functional, Artery; outline: as §1
Rattus norvegicus [19] = experiment: Antihypertensive activity in renal spontaneously hypertensive rat model assessed as reduction of systolic arterial pressure at 20 mg/kg, po measured at 2 hrs by tail-cuff method relative to control; type: functional, Artery; outline: as §1
Rattus norvegicus [20] = experiment: Antihypertensive activity in renal spontaneously hypertensive rat model assessed as reduction of systolic arterial pressure at 20 mg/kg, po measured at 1 hr by tail-cuff method relative to control; type: functional, Artery; outline: as §1
Rattus norvegicus [21] = experiment: Antihypertensive activity in renal spontaneously hypertensive rat model assessed as reduction of mean arterial pressure at 20 mg/kg, po measured at 8 hrs by tail-cuff method relative to control; type: functional, Artery; outline: as §1
Rattus norvegicus [22] = experiment: Antihypertensive activity in renal spontaneously hypertensive rat model assessed as reduction of mean arterial pressure at 20 mg/kg, po measured at 2 hrs by tail-cuff method relative to control; type: functional, Artery; outline: as §1

IC50 [1]: 29 nM | IC50 [2]: > 10000 nM
Compound: Cc1cc(Cn2cnc3c2C[C@@H](C(=O)O)N(C(=O)C(c2ccccc2)c2ccccc2)C3)ccc1N(C)C

IC50 [1]: 68 nM | IC50 [2]: > 10000 nM
Compound: CCC(=O)NS(=O)(=O)c1ccc(CC(C)C)cc1-c1ccc(Cn2cncn2)cc1

IC50 [1]: 31 nM | IC50 [2]: > 10000 nM
Compound: CCCCC(=O)NS(=O)(=O)c1ccc(CC(C)C)cc1-c1ccc(Cn2cncn2)cc1

IC50 [1]: > 10000 nM | IC50 [2]: > 10000 nM
Compound: Cc1ccc(C(=O)NS(=O)(=O)c2ccc(CC(C)C)cc2-c2ccc(Cn3cncn3)cc2)cc1

IC50 [1]: 10 nM | IC50 [2]: > 10000 nM
Compound: CCOC(=O)NS(=O)(=O)c1ccc(CC(C)C)cc1-c1ccc(Cn2cncn2)cc1

IC50 [1]: 55 nM | IC50 [2]: > 10000 nM
Compound: CC(C)Cc1ccc(S(=O)(=O)NC(=O)OC(C)(C)C)c(-c2ccc(Cn3cncn3)cc2)c1

IC50 [1]: 0.4 nM | IC50 [2]: > 10000 nM
Compound: CCCCOC(=O)NS(=O)(=O)c1ccc(CC(C)C)cc1-c1ccc(Cn2cncn2)cc1
Activity (Rattus norvegicus [3]): -14.33 bpm | Activity (Rattus norvegicus [4]): -16.69 bpm | Activity (Rattus norvegicus [5]): -14.53 bpm | Activity (Rattus norvegicus [6]): -5.02 bpm | Activity (Rattus norvegicus [7]): 7.25 bpm | Activity (Rattus norvegicus [8]): -21.88 mmHg | Activity (Rattus norvegicus [9]): -14.16 mmHg | Activity (Rattus norvegicus [10]): 4.43 mmHg | Activity (Rattus norvegicus [11]): -14.1 mmHg | Activity (Rattus norvegicus [12]): -21.36 mmHg | Activity (Rattus norvegicus [13]): -12.32 mmHg | Activity (Rattus norvegicus [14]): -3.55 mmHg | Activity (Rattus norvegicus [15]): 4.93 mmHg | Activity (Rattus norvegicus [16]): -15.22 mmHg | Activity (Rattus norvegicus [17]): -20.94 mmHg | Activity (Rattus norvegicus [18]): -14.29 mmHg | Activity (Rattus norvegicus [19]): -4.26 mmHg | Activity (Rattus norvegicus [20]): -7.25 mmHg | Activity (Rattus norvegicus [21]): -15.09 mmHg | Activity (Rattus norvegicus [22]): -4.78 mmHg

IC50 [1]: > 10000 nM | IC50 [2]: > 10000 nM
Compound: CC(C)Cc1ccc(S(=O)(=O)NC(=O)OCc2ccccc2)c(-c2ccc(Cn3cncn3)cc2)c1

IC50 [1]: 184 nM | IC50 [2]: > 10000 nM
Compound: CCC(=O)NS(=O)(=O)c1ccc(OC)cc1-c1ccc(Cn2cncn2)cc1

IC50 [1]: 99 nM | IC50 [2]: > 10000 nM
Compound: CCCCC(=O)NS(=O)(=O)c1ccc(OC)cc1-c1ccc(Cn2cncn2)cc1

IC50 [1]: 36 nM | IC50 [2]: > 10000 nM
Compound: CCOC(=O)NS(=O)(=O)c1ccc(OC)cc1-c1ccc(Cn2cncn2)cc1

IC50 [1]: 170 nM | IC50 [2]: > 10000 nM
Compound: COc1ccc(S(=O)(=O)NC(=O)OC(C)(C)C)c(-c2ccc(Cn3cncn3)cc2)c1

IC50 [1]: 5 nM | IC50 [2]: > 10000 nM
Compound: CCCCOC(=O)NS(=O)(=O)c1ccc(OC)cc1-c1ccc(Cn2cncn2)cc1
Activity (Rattus norvegicus [3]): -22.9 bpm | Activity (Rattus norvegicus [4]): -14.47 bpm | Activity (Rattus norvegicus [5]): -13.45 bpm | Activity (Rattus norvegicus [6]): -7.64 bpm | Activity (Rattus norvegicus [7]): 7.05 bpm | Activity (Rattus norvegicus [8]): -17.08 mmHg | Activity (Rattus norvegicus [9]): -10.15 mmHg | Activity (Rattus norvegicus [10]): -4.09 mmHg | Activity (Rattus norvegicus [11]): -13.1 mmHg | Activity (Rattus norvegicus [12]): -17.36 mmHg | Activity (Rattus norvegicus [13]): -10.32 mmHg | Activity (Rattus norvegicus [14]): -5.06 mmHg | Activity (Rattus norvegicus [15]): -4.21 mmHg | Activity (Rattus norvegicus [16]): -10.1 mmHg | Activity (Rattus norvegicus [17]): -18.94 mmHg | Activity (Rattus norvegicus [18]): -10.71 mmHg | Activity (Rattus norvegicus [19]): -4.26 mmHg | Activity (Rattus norvegicus [20]): -3.41 mmHg | Activity (Rattus norvegicus [21]): -12.19 mmHg | Activity (Rattus norvegicus [22]): -5.62 mmHg

IC50 [1]: > 10000 nM | IC50 [2]: > 10000 nM
Compound: COc1ccc(S(=O)(=O)NC(=O)OCc2ccccc2)c(-c2ccc(Cn3cncn3)cc2)c1

IC50 [1]: 223 nM | IC50 [2]: > 10000 nM
Compound: CCC(=O)NS(=O)(=O)c1ccc(C)cc1-c1ccc(Cn2cncn2)cc1
